Test results taken from ChEMBL document CHEMBL3259660, “Haloemodin as novel antibacterial agent inhibiting DNA gyrase and bacterial topoisomerase I” (J Med Chem, 2014).
In brackets after ≈: the same amount, converted by molar mass. Activity calls are given as the source filed them. The rule behind the calls is not given here.

Tests used:
[1] = target: T1, DNA topoisomerase 1 (Escherichia coli (strain K12)) (UniProt P06612); assay: Inhibition of Escherichia coli topoisomerase 1-mediated pHOT-1 DNA relaxation treated with pHOT-1 substrate for 15 mins prior to enzyme addition for 30 mins by agarose gel electrophoresis
T1 sequence (whole entry): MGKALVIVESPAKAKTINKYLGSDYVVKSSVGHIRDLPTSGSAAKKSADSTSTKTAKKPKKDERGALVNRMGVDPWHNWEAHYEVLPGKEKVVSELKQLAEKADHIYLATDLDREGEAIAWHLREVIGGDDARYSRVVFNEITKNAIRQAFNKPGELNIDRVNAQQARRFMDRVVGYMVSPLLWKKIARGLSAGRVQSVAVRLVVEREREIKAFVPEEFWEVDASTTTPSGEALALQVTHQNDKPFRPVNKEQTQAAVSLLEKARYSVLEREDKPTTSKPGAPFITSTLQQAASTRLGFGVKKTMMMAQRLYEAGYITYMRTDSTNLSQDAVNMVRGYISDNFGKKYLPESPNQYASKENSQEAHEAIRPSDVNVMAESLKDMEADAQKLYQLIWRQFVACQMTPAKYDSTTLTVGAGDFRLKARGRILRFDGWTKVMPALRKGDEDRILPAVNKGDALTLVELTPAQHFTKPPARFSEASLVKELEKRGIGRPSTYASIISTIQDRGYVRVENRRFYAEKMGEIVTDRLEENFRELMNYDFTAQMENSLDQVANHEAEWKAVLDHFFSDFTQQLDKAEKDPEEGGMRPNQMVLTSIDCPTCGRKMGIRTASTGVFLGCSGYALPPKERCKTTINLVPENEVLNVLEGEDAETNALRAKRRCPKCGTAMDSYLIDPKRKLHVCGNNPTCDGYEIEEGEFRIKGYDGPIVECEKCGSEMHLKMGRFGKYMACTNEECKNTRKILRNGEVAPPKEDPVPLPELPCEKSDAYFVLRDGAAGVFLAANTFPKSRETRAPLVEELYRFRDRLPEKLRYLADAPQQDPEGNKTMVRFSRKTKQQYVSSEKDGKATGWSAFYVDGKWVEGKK

[2] = test system: Bacteroides fragilis; assay: Antibacterial activity against Bacteroides fragilis assessed as growth inhibition by agar dilution assay; type: functional
Procedure, shortened: (§1)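 Agar dilution MIC per CLSI (aerobic and anaerobic methods); compounds dissolved in DMSO, reference antibiotics in sterile water. MIC taken as lowest concentration with no visible growth; determined at least twice on separate days, higher value reported. Clinical isolate ranges summarized as MIC50/MIC90.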

[3] = Cytotoxicity against CHL cells assessed as cell viability after 24 hrs by MTT assay; type: cell-based, Cricetulus griseus; conditions: chinese hamster
Procedure, shortened: (§2)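 CHL fibroblasts seeded at about 5 × 10^4 cells/mL, incubated overnight at 37 °C, 5% CO2, then exposed to compound at different concentrations for 24 h. Viability read by MTT, absorbance at 570 nm, relative to cells in medium alone (100%). Triplicate.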

[4] = test system: Brevibacillus laterosporus; assay: Antibacterial activity against Brevibacillus laterosporus ATCC 64 assessed as growth inhibition by agar dilution assay; type: functional
[5] = test system: Escherichia coli; assay: Antibacterial activity against Escherichia coli assessed as growth inhibition by agar dilution assay; type: functional, organism-based; procedure, shortened: as §1
[6] = In vivo acute toxicity in iv dosed Kunming mouse; type: organism-based
Procedure, shortened: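 Male and female adult Kunming mice (18−22 g) received a single intravenous injection at various doses (n = 10 per group, 200 μL per mouse). Compound was given in polyethylene glycol−water (1:1, v/v), and controls received vehicle alone. Mortality was recorded for 7 days. LD50 was estimated by probit analysis.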

[7] = test system: Enterococcus faecalis; assay: Antibacterial activity against vancomycin-sensitive Enterococcus faecalis assessed as growth inhibition by agar dilution assay; type: functional
[8] = target: DNA gyrase (Staphylococcus aureus) (UniProt P0A0K8+P20831); assay: Inhibition of Staphylococcus aureus DNA gyrase-mediated double-stranded catenated kinetoplast DNA decatenation at 90 uM after 30 mins by agarose gel electrophoresis in presence of ATP; type: protein-complex assay
Chain of DNA gyrase (Staphylococcus aureus) (P0A0K8 2-644 limits assumed): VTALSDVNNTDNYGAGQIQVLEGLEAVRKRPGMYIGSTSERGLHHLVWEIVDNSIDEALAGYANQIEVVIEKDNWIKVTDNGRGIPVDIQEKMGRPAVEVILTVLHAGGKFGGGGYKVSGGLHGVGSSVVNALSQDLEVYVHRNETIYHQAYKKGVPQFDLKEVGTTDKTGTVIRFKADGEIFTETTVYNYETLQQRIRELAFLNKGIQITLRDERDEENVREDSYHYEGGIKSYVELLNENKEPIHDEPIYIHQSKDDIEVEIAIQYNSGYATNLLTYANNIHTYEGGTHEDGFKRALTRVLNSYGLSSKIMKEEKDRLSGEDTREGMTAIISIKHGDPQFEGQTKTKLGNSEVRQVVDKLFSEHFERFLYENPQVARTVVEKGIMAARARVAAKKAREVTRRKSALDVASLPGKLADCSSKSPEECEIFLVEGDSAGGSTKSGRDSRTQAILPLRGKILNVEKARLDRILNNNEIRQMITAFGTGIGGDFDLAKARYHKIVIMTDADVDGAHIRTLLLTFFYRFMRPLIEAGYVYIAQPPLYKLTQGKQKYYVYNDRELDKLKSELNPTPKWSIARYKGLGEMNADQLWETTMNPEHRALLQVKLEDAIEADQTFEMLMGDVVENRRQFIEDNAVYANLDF
Chain of DNA gyrase (Staphylococcus aureus) (P20831 whole entry partner): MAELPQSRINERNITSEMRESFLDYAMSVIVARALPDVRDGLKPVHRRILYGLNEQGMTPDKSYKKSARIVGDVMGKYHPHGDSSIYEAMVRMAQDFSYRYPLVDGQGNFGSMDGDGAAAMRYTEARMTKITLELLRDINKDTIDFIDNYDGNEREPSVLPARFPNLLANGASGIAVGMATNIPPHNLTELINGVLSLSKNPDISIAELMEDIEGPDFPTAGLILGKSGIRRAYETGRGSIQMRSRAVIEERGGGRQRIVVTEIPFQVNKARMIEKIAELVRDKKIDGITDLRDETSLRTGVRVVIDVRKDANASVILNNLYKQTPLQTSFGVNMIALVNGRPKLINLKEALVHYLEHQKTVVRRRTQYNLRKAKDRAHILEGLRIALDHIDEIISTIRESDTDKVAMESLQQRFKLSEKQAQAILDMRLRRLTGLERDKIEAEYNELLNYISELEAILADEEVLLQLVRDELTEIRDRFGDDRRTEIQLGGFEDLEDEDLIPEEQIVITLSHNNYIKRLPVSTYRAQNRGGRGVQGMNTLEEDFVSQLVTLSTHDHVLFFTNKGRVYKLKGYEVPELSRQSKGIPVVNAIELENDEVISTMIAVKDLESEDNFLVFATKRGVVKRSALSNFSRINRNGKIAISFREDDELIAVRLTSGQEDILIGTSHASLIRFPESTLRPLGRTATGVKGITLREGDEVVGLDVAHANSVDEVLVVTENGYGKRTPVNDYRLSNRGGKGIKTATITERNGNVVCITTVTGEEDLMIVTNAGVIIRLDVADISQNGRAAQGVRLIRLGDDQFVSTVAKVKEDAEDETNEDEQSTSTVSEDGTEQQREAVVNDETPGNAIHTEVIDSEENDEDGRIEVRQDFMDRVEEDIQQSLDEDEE
Procedure, shortened: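 kDNA decatenation: 200 ng catenated kDNA with 1 U S. aureus gyrase, E. coli gyrase or human Topo IIα in assay buffer with ATP, 37 °C for 30 min. Stopped with universal stop solution, resolved on 1% agarose, ethidium bromide stained, UV imaging.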

[9] = test system: Staphylococcus aureus; assay: In vivo antibacterial activity against Staphylococcus aureus in New zealand rabbit keratitis model assessed as suppression of corneal edema at 4.3 mg/ml administered topically every 4 hrs for four doses every day for 10 days starting 24 hrs post-infection by slit lamp biomicroscopy; type: functional, organism-based; conditions: Cornea
Procedure, shortened: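 NZW rabbits (2.0−3.0 kg), anesthetized with iv sodium pentobarbital 30 mg/kg, given intracorneal S. aureus (about 7.5 × 10^6 CFU) from an overnight LB culture. Starting 24 h post-infection, 30 μL drops applied topically per eye every 4 h, four doses daily (8 a.m.–8 p.m.), for 10 days, masked. Test compound in PEG–water (1:1). Slit-lamp biomicroscopy before and after.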

[10] = test system: Escherichia coli; assay: Antibacterial activity against Escherichia coli assessed as growth inhibition at <0.256 mg/ml by agar dilution assay; type: functional, organism-based
[11] = test system: Staphylococcus aureus; assay: Antibacterial activity against methicillin-sensitive Staphylococcus aureus assessed as growth inhibition by agar dilution assay; type: functional; procedure, shortened: as §1
[12] = target: T1, DNA topoisomerase 1 (Escherichia coli (strain K12)); assay: Inhibition of Escherichia coli topoisomerase 1-mediated pHOT-1 DNA relaxation at >90 uM treated with pHOT-1 substrate for 15 mins prior to enzyme addition for 30 mins by agarose gel electrophoresis
[13] = test system: Pseudomonas aeruginosa; assay: Antibacterial activity against Pseudomonas aeruginosa ATCC 27853 assessed as growth inhibition by agar dilution assay; type: functional; procedure, shortened: as §1
[14] = test system: Enterococcus faecium; assay: Antibacterial activity against vancomycin-sensitive Enterococcus faecium assessed as growth inhibition by agar dilution assay; type: functional
[15] = test system: Enterococcus faecalis; assay: microbe, parasite or virus in culture; type: functional; conditions: ATCC 29212
[16] = test system: Escherichia coli; assay: Antibacterial activity against Escherichia coli assessed as growth inhibition by agar dilution assay in presence of 0.002 mg/ml OM permeabilizer PBMN; type: functional
[17] = test system: Staphylococcus epidermidis; assay: Antibacterial activity against methicillin-sensitive Staphylococcus epidermidis assessed as growth inhibition by agar dilution assay; type: functional; procedure, shortened: as §1
[18] = test system: Pseudomonas aeruginosa; assay: Antibacterial activity against Pseudomonas aeruginosa assessed as growth inhibition by agar dilution assay; type: functional
Procedure, shortened: (§3)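 CLSI agar dilution MIC against aerobic and anaerobic strains. Test compounds were dissolved in DMSO and reference antibiotics in sterile water. MIC was taken as the lowest concentration showing no bacterial growth. Each MIC was determined at least twice on separate days, and the higher value was reported. E. coli PQ 37 was cultured in LA medium.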

[19] = test system: Streptococcus pneumoniae; assay: Antibacterial activity against Streptococcus pneumoniae ATCC 49619 assessed as growth inhibition by agar dilution assay; type: functional; procedure, shortened: as §1
[20] = Cytotoxicity against CHL cells assessed as cell viability at 0.064 mg/ml after 24 hrs by MTT assay; type: cell-based, Cricetulus griseus; conditions: chinese hamster; procedure, shortened: as §2
[21] = test system: Staphylococcus aureus; assay: Antibacterial activity against methicillin-resistant Staphylococcus aureus assessed as growth inhibition by agar dilution assay; type: functional; procedure, shortened: as §3
[22] = Binding affinity to supercoiled pHOT-1 DNA assessed as unwinding of DNA helix by measuring distribution of topoisomers at 10 to 150 uM treated 15 mins prior to human topoisomerase 1 addition for 30 mins by agarose gel electrophoresis
[23] = test system: Enterococcus faecium; assay: Antibacterial activity against vancomycin-resistant Enterococcus faecium assessed as growth inhibition by agar dilution assay; type: functional

With Cc1cc(O)c2c(c1)C(=O)c1c(I)c(O)c(I)c(O)c1C2=O the inhibition [1] was “Dose-dependent effect”, the MIC [2] was 64 µg/mL (≈ 123 µM) and the IC90 at 24 h [3] was 256 µg/mL (≈ 490 µM). For the same molecule, the MIC [4] was 4 µg/mL (≈ 7.66 µM), the “growth inhibition (GI)” value [5] was “inactive” and the LD50 [6] was 110 mg/kg. The MIC [7] was 8 µg/mL (≈ 15.3 µM), the inhibition [8] was “Active” and the inhibition [9] was “Active”. The “growth inhibition (GI)” value [10] was “inactive”, the MIC [11] was 8 µg/mL (≈ 15.3 µM) and the inhibition [12] was “Active”. It also gave an MIC [13] of over 256 µg/mL, an MIC [14] of 16 µg/mL (≈ 30.6 µM) and an MIC [15] of 16 µg/mL (≈ 30.6 µM). The MIC [16] was 8 µg/mL, the MIC [17] was 1 µg/mL (≈ 1.92 µM) and the MIC [18] was over 256 µg/mL. The MIC [19] was 64 µg/mL (≈ 123 µM), the Activity [20] was “Non-toxic” and the MIC [21] was 4 µg/mL (≈ 7.66 µM). The Activity [22] was “inactive” and the MIC [23] was 8 µg/mL (≈ 15.3 µM).
